Calls of active or inactive are those of the source. The calls are words filed in the database; no cut-off is given here.

Data set [1] in a line: Induction of osteoblast differentiation in Sprague-Dawley rat calvarial osteoblasts assessed as alkaline phosphatase activity after 48 hrs using PNPP as substrate by spectrophotometric method. The class given is functional, cell-based. Particulars: Rattus norvegicus, Sprague-Dawley, Calvarial osteoblast, 48 h; read-out: EC50. The method in brief:
(§1)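 Calvarial osteoblasts at 2 × 10³ cells/well. Treated 48 h with varied concentrations in differentiation medium (5% charcoal-treated FBS, 10 mM β-glycerophosphate, 50 µg·mL⁻¹ ascorbic acid). Total ALP read with PNPP substrate at 405 nm. Cell-free wells check for compound interference with substrate or absorbance.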

The nature of data set [2]: Induction of osteoblast differentiation in Sprague-Dawley rat calvarial osteoblasts assessed as alkaline phosphatase activity at 100 nM after 48 hrs using PNPP as substrate by spectrophotometric method relative to control. Type of data set: functional. An outline of the steps: as §1
Data set [3] is described as follows: Induction of osteoblast differentiation in Sprague-Dawley rat calvarial osteoblasts assessed as alkaline phosphatase activity at 10 nM after 48 hrs using PNPP as substrate by spectrophotometric method relative to control. The class given is functional. The method in brief: as §1
In data set [4] the test system is Calvarial osteoblast. The data set can be described thus: Cytotoxicity against Sprague-Dawley rat calvarial osteoblasts assessed as reduction in cell viability at 0.000001 to 1 uM after 48 hrs by MTT assay. The class given is cell-based. The method in brief: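 Osteoblasts came from pooled calvaria of 1-2-day-old Sprague-Dawley pups, isolated by sequential dispase/collagenase digestion. Cells were exposed to compound at 1 pM to 1 µM for 48 h, and viability was measured by MTT.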

Data set [5] has as its system Calvarial osteoblast. The experiment in a line: Osteogenic activity in Sprague-Dawley rat calvarial osteoblasts assessed as mineralized nodule formation at 10 nM after 21 days by alizarin red-S staining based light microscopic method. The class given is functional, cell-based. An outline of the steps:
(§2)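 Osteoblasts at 10,000–15,000 cells/cm² in duplicate plates, 21 days in differentiation medium, medium changed every 48 h. Cells fixed in 4% PFA, stained with alizarin red-S (40 mM, pH 4.5, 30 min) and photographed. Stain extracted with 10% acetic acid, pH brought to 4.5 with ammonium hydroxide, read at 405 nm, normalized to cell number.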

Data set [6] concerns Calvarial osteoblast. The experiment in a line: Osteogenic activity in Sprague-Dawley rat calvarial osteoblasts assessed as mineralized nodule formation at 10 nM after 21 days by alizarin red-S staining based colorimetric method. The class given is functional. The method in brief: as §2
The nature of data set [7]: Increase in BMP2 mRNA expression in Sprague-Dawley rat calvarial osteoblasts at 10 nM by RT-PCR method relative to control. The class given is functional, Calvarial osteoblast. An outline of the steps:
(§3)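 Primary calvarial osteoblasts were lysed in TRIzol after treatment, and total RNA was extracted. Transcripts were quantified by real-time PCR using the comparative CT (ΔΔCT) method.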

Data set [8] in a line: Increase in OCN mRNA expression in Sprague-Dawley rat calvarial osteoblasts at 10 nM by RT-PCR method relative to control. The class given is functional, Calvarial osteoblast. The method in brief: as §3
A short description of data set [9]: Increase in Runx2 mRNA expression in Sprague-Dawley rat calvarial osteoblasts at 10 nM by RT-PCR method relative to control. Type of data set: functional, Calvarial osteoblast.
Data set [10] relates to Calvarial osteoblast. The data set can be described thus: Increase in Runx2 protein expression in Sprague-Dawley rat calvarial osteoblasts at 10 nM after 48 hrs by Western blot analysis. Type of data set: functional, cell-based. An outline of the steps: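 Rat calvarial osteoblasts (pooled 1–2-day pups, collagenase/dispase digests) at 60–70% confluence treated 48 h. Whole-cell lysates immunoblotted with primary antibody overnight at 4 °C, then HRP secondary, with ECL detection. Densitometry gives fold change normalized to β-actin versus untreated cells. Mean ± SEM of three independent experiments.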

Data set [11] deals with Calvarial osteoblast. The data set can be described thus: Increase in BMP2 protein expression in Sprague-Dawley rat calvarial osteoblasts at 10 nM after 48 hrs by Western blot analysis. The class given is functional, cell-based. The method in brief:
(§4)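 Rat calvarial osteoblasts at 60-70% confluence were treated 48 h. Whole-cell lysates were blotted, blocked in 5% milk, and probed with primary antibody overnight at 4 °C, then with HRP secondary and ECL detection. Densitometry was normalized to β-actin; fold change versus untreated cells, three independent experiments, mean ± SEM.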

Data set [12] relates to Calvarial osteoblast. The experiment in a line: Increase in OCN protein expression in Sprague-Dawley rat calvarial osteoblasts at 10 nM after 48 hrs by Western blot analysis. Type of data set: functional, cell-based. An outline of the steps:
as §4

As for `CCOC(=O)c1cc2c([nH]c3ccccc32)c(C(c2nnnn2C(C)(C)C)N2CCN(CC)CC2)n1` (stereo not drawn), the EC50 in data set [1] amounted to 936 nM. Moreover, in data set [2], the Emax at 0.1 µM stood at 14%.

In the case of `CCOC(=O)c1cc2c([nH]c3ccccc32)c(C(NCc2ccc(OC)cc2)c2nnnn2C(C)(C)C)n1` (stereo not drawn), in data set [3], the Emax at 0.01 µM was found to be 75%. The EC50 in [1] came to 1200 nM. For the same compound, the values for the Activity entry in the data set with Calvarial osteoblast [4] and with Calvarial osteoblast [6] were “Non-Toxic” and 52%, respectively. The outcome in the data set with Calvarial osteoblast [5], in the data set on Calvarial osteoblast [10], in the data set on Calvarial osteoblast [11] and with Calvarial osteoblast [12] was Active. The “fold change (FC)” value in data set [7], in data set [8] and in [9] was 1.8 - 4.6 in each case.

Values taken from ChEMBL document CHEMBL4325822, “Discovery of a tetrazolyl β-carboline with in vitro and in vivo osteoprotective activity under estrogen-deficient conditions” (Medchemcomm, 2018).
